This passage reports inhibition and Activity results from ChEMBL document CHEMBL4373718, “Germacrane Sesquiterpenoids as a New Type of Anticardiac Fibrosis Agent Targeting Transforming Growth Factor β Type I Receptor” (J Med Chem, 2019).

For assay [1], the target named is T1, TGF-beta receptor type-1 (Rattus norvegicus) (UniProt P80204).
T1 sequence (whole entry): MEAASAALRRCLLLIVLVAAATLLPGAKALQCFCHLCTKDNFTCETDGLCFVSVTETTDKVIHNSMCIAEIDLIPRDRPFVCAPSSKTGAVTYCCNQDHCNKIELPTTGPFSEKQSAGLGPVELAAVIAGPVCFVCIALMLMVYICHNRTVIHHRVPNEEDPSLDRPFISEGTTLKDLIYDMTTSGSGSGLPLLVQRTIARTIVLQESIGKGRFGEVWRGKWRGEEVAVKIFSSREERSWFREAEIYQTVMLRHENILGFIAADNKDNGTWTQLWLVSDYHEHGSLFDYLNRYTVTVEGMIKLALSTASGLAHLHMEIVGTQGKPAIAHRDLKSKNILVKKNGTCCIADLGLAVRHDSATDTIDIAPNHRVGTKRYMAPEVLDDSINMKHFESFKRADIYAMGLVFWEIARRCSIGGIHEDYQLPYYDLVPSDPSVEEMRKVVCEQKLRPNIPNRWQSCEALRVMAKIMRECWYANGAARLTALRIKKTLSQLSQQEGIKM
The assay can be described thus: Inhibition of TGFbeta1 receptor in TGFbeta1-stimulated Sprague-Dawley rat cardiac fibroblasts assessed as reduction in Smad3 nuclear translocation at 10 uM measured after 5 mins by DAPI staining-based laser confocal microscopic analysis. The gist of the method: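 Primary rat cardiac fibroblasts treated with 10 µM compound plus 10 ng/mL TGFβ1 for 5 min. Fixed in 4% PFA, permeabilized with 0.1% Triton X-100, blocked with goat serum. Stained with anti-Smad2 or anti-Smad3 overnight at 4 °C, then Alexa 594 secondary and DAPI nuclear stain. Imaged by confocal microscopy.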

Assay [2] deals with Rattus norvegicus. Description: Antifibrotic activity in abdominal aortic constriction Sprague-Dawley rat model of cardiac fibrosis assessed as reduction in Smad2 phosphorylation in heart at 5 mg/kg, ip administered once daily for 4 weeks measured post-last dose by immunohistochemical analysis. The assay is classed as functional, organism-based. A digest of the protocol: (§1)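 AAC rats dosed ip daily for 4 weeks, n=8 per group. Phospho-Smad2/3 stained by immunohistochemistry on 4 µm paraffin heart sections. Stained area summed over 6 fields per rat for statistics.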

The test system of assay [3] is Rattus norvegicus. Description: Antifibrotic activity in abdominal aortic constriction Sprague-Dawley rat model of cardiac fibrosis assessed as decrease in heart fibronectin level at 5 mg/kg, ip administered once daily for 4 weeks measured post-last dose by immunohistochemical analysis relative to control. The class given is functional. The arrangement: scale not given: the % may be the effect or the level left. The gist of the method: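 Male SD rats (200–250 g) with abdominal aortic constriction (suture tied over a 21-G probe above the renal arteries), under pentobarbital 30 mg/kg ip. Dosed ip daily for 4 weeks. Vehicle was saline with 0.5% DMSO and 5% Kolliphor HS 15. Groups: sham, AAC, AAC+nifedipine 10 mg/kg, n=8 each. Formalin-fixed paraffin sections 4 µm thick; FN and α-SMA by immunohistochemistry, collagen by Masson's trichrome; stained area measured.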

Assay [4] relates to Rattus norvegicus. Description: Antifibrotic activity in abdominal aortic constriction Sprague-Dawley rat model of cardiac fibrosis assessed as reduction in Smad3 nuclear translocation in heart at 5 mg/kg, ip administered once daily for 4 weeks measured post-last dose by Western blot analysis. The class given is functional, organism-based. A digest of the protocol: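 AAC rats dosed ip daily for 4 weeks, n=8 per group. Hearts homogenized in lysis buffer with protease and phosphatase inhibitors and spun at 12,000 rpm for 30 min at 4 °C. Nuclear and cytoplasmic fractions prepared with a kit. Protein measured by BCA; 30 µg run on 10% SDS-PAGE, transferred to PVDF and immunoblotted; bands quantified by densitometry.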
Background: A western blot detects proteins with antibodies after separation by electrophoresis.

Assay [5] concerns Rattus norvegicus. Description: Antifibrotic activity in abdominal aortic constriction Sprague-Dawley rat model of cardiac fibrosis assessed as ejection fraction at 5 mg/kg, ip administered once daily for 4 weeks measured post-last dose by echocardiography (reference value: 79.59 +/- 3.13%). The class given is functional.
The subject of assay [6] is Rattus norvegicus. Description: Antifibrotic activity in abdominal aortic constriction Sprague-Dawley rat model of cardiac fibrosis assessed as systolic left ventricular internal diameter at 5 mg/kg, ip administered once daily for 4 weeks measured post-last dose by echocardiography (reference value: 3.99 +/- 0.41 mm). The assay is classed as functional.
Assay [7] concerns Rattus norvegicus. The assay can be described thus: Antifibrotic activity in abdominal aortic constriction Sprague-Dawley rat model of cardiac fibrosis assessed as systolic left ventricular posterior wall thickness at 5 mg/kg, ip administered once daily for 4 weeks measured post-last dose by echocardiography (reference value: 3.62 +/- 0.26 mm). The assay is classed as functional.

The species named for assay [8] is Rattus norvegicus. The assay can be described thus: Effect on TGFbeta2 receptor expression in TGFbeta1-stimulated Sprague-Dawley rat cardiac fibroblasts at 2.5 to 10 uM measured after 5 mins by Western blot analysis. The assay is classed as functional.
Assay [9] deals with Rattus norvegicus. The assay can be described thus: Antifibrotic activity in abdominal aortic constriction Sprague-Dawley rat model of cardiac fibrosis assessed as reduction in Smad3 phosphorylation in heart at 5 mg/kg, ip administered once daily for 4 weeks measured post-last dose by immunohistochemical analysis. The assay is classed as functional, organism-based. A digest of the protocol: as §1

Active and inactive are the calls of the source. The rule behind the calls is not given here.

On to `C=C(C)[C@@H]1C/C=C(\C)C(=O)CCC2=C[C@@H]1OC2=O`, for which, in assay [1], the inhibition result is “Active”. For the same molecule, the outcome in the assay with Rattus norvegicus [2], in the assay on Rattus norvegicus [4] and with Rattus norvegicus [9] was Active. Also, the Activity is reported as 90.7% with Rattus norvegicus [3], 71.38% with Rattus norvegicus [5], 4.74 mm in the assay on Rattus norvegicus [6] and 3.23 mm with Rattus norvegicus [7]. Also, in the assay listed under Rattus norvegicus [8], the result was inactive.
